Values after ≈ are worked out from the molar mass of the structure shown.
Tests used:
[1] = Aqueous solubility of the compound in 0.1 M sodium phosphate buffer at pH 7.4; format: physicochemical
Procedure, shortened: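 Solubility determined in 0.1 M sodium phosphate buffer, pH 7.4, with 1% DMSO present.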

[2] = biological target: T1, Bifunctional epoxide hydrolase 2 (Homo sapiens, UniProt P34913); assay: Inhibition of recombinant human sEH expressed in baculovirus expression system using CMNPC as substrate preincubated for 5 mins followed by substrate addition measured for 10 mins by fluorescent based assay
T1 sequence (P34913 whole entry): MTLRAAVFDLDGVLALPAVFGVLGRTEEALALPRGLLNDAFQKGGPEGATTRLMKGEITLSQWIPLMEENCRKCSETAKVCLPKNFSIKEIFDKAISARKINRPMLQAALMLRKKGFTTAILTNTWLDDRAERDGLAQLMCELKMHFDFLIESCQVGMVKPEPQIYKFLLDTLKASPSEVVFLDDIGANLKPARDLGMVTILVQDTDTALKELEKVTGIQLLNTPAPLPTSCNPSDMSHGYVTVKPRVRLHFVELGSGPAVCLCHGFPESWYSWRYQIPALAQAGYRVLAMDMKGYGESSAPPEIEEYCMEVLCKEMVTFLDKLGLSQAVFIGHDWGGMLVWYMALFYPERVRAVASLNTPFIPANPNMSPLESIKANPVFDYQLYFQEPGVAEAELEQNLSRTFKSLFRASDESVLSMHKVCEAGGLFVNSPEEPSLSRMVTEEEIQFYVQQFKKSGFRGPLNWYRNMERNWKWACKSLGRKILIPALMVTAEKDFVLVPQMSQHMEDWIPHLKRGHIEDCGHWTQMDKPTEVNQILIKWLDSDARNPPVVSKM
Procedure, shortened: (§1)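 Kinetic fluorescent assay giving IC50 values; each value is the mean of three separate experiments.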

[3] = biological target: T2, Bifunctional epoxide hydrolase 2 (Mus musculus, UniProt P34914); assay: Inhibition of recombinant mouse sEH expressed in baculovirus expression system using CMNPC as substrate preincubated for 5 mins followed by substrate addition measured for 10 mins by fluorescent based assay; procedure, shortened: as §1
T2 sequence (P34914 whole entry): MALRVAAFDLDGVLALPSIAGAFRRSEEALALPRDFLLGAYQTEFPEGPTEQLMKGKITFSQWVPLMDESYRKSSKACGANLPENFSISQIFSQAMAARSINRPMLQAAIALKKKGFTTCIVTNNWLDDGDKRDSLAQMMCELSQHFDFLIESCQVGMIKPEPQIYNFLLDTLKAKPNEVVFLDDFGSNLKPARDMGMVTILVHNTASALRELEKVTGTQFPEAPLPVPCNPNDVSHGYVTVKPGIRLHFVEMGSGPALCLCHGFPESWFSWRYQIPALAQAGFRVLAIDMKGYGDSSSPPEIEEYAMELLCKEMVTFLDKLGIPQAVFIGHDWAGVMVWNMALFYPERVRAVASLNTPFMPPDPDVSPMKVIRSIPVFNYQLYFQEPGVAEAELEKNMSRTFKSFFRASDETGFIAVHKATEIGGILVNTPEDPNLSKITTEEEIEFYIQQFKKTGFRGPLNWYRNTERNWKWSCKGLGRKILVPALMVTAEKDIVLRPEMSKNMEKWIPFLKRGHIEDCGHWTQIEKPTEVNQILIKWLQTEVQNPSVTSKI

[4] = biological target: T3, Bifunctional epoxide hydrolase 2 (Rattus norvegicus, UniProt P80299); assay: Inhibition of rat sEH using CMNPC as substrate preincubated for 5 mins followed by substrate addition measured for 10 mins by fluorescent based assay; procedure, shortened: as §1
T3 sequence (P80299 whole entry): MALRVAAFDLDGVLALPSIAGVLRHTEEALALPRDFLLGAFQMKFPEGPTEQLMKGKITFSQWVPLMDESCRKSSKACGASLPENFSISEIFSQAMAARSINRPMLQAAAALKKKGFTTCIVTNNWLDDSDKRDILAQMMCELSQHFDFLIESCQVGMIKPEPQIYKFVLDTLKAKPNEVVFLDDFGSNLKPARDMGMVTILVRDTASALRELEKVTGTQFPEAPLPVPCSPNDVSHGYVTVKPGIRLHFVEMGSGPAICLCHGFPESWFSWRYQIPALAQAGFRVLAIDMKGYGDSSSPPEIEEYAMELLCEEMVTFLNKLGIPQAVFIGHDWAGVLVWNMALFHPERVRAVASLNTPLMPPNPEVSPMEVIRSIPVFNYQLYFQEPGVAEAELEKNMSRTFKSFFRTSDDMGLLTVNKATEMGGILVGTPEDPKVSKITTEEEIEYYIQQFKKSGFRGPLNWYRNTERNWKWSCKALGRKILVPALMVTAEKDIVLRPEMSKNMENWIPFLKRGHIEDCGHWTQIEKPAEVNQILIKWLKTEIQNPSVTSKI

SMILES | solubility [1] [µM] | IC50 [2] [µM] | IC50 [3] [µM] | IC50 [4] [µM]
S=C(NCCCCCCCCNC(=S)NC12CC3CC(CC(C3)C1)C2)NC12CC3CC(CC(C3)C1)C2 | 40 to 50 (≈ 21.2 to 26.5 µg/mL) | 0.0098 | 1.17 | 0.374
CC(NC(=O)NCCCCCCCCNC(=O)NC(C)C12CC3CC(CC(C3)C1)C2)C12CC3CC(CC(C3)C1)C2 (centres undefined) | 10 to 25 (≈ 5.55 to 13.9 µg/mL) |  |  | 
S=C(NCCNC(=S)NC12CC3CC(CC(C3)C1)C2)NC12CC3CC(CC(C3)C1)C2 | 100 to 110 (≈ 44.7 to 49.1 µg/mL) | 0.987 |  | 
CC12CC3CC(C)(C1)CC(NC(=S)Nc1ccccc1)(C3)C2 | 40 to 60 (≈ 12.6 to 18.9 µg/mL) | 1.22 |  | 
CC(NC(=S)Nc1ccc(F)cc1)C12CC3CC(CC(C3)C1)C2 (centres undefined) | 75 to 100 (≈ 24.9 to 33.2 µg/mL) | 1.08 |  | 
S=C(Nc1ccc(C23CC4CC(CC(C4)C2)C3)cc1)Nc1ccc(C23CC4CC(CC(C4)C2)C3)cc1 | 100 to 125 (≈ 49.7 to 62.1 µg/mL) | 15.3 |  | 
CC12CC3CC(C)(C1)CC(NC(=S)Nc1ccc(Cl)cc1)(C3)C2 |  | 1.05 |  | 
S=C(NCC12CC3CC(CC(C3)C1)C2)Nc1ccc(C23CC4CC(CC(C4)C2)C3)cc1 | 65 to 75 (≈ 28.3 to 32.6 µg/mL) | 5.9 |  | 
S=C(NCCCCCCCNC(=S)NC12CC3CC(CC(C3)C1)C2)NC12CC3CC(CC(C3)C1)C2 | 70 to 80 (≈ 36.2 to 41.3 µg/mL) | 0.0072 | 0.0473 | 0.0353
CC(NC(=S)NCCc1ccccc1)C12CC3CC(CC(C3)C1)C2 (centres undefined) | 20 to 30 (≈ 6.85 to 10.3 µg/mL) | 0.345 |  | 
CCC(CC12CC3CC(CC(C3)C1)C2)NC(=S)Nc1ccccc1 (centres undefined) |  | 50.2 |  | 
O=C(NCCCCCCCCNC(=O)NC1C2CC3CC(C2)CC1C3)NC1C2CC3CC(C2)CC1C3 (centres undefined) | 5 to 10 (≈ 2.49 to 4.99 µg/mL) |  |  | 
S=C(NCCc1ccccc1)NC1C2CC3CC(C2)CC1C3 (centres undefined) | 20 to 30 (≈ 6.29 to 9.43 µg/mL) | 0.0082 | 0.108 | 0.0783
CC(NC(=S)Nc1ccc(C23CC4CC(CC(C4)C2)C3)cc1)C12CC3CC(CC(C3)C1)C2 (centres undefined) | 10 to 15 (≈ 4.49 to 6.73 µg/mL) | 57.4 |  | 
CC(NC(=S)NC1C2CC3CC(C2)CC1C3)C12CC3CC(CC(C3)C1)C2 (centres undefined) | 30 to 40 (≈ 11.2 to 14.9 µg/mL) | 7.78 |  | 

Further lines, results first:

solubility [1] [µM] | IC50 [2] [µM] | IC50 [3] [µM] | IC50 [4] [µM] | SMILES
90 to 100 (≈ 42.7 to 47.5 µg/mL) | 0.0908 | 0.13 | 0.123 | S=C(NCCCCNC(=S)NC12CC3CC(CC(C3)C1)C2)NC12CC3CC(CC(C3)C1)C2
150 to 175 (≈ 47.8 to 55.7 µg/mL) | 0.159 |  |  | Fc1ccc(NC(=S)NCC23CC4CC(CC(C4)C2)C3)cc1
8 to 12 (≈ 2.74 to 4.11 µg/mL) | 0.216 |  |  | CC12CC3CC(C)(C1)CC(NC(=S)NCCc1ccccc1)(C3)C2
90 to 100 (≈ 41.5 to 46.1 µg/mL) | 0.0976 | 0.0749 | 0.0433 | S=C(NCCCNC(=S)NC12CC3CC(CC(C3)C1)C2)NC12CC3CC(CC(C3)C1)C2
80 to 90 (≈ 39.1 to 44 µg/mL) | 0.0211 | 0.0362 | 0.0461 | S=C(NCCCCCNC(=S)NC12CC3CC(CC(C3)C1)C2)NC12CC3CC(CC(C3)C1)C2
125 to 150 (≈ 41.6 to 49.9 µg/mL) | 0.148 |  |  | Fc1ccc(NC(=S)NCCC23CC4CC(CC(C4)C2)C3)cc1
70 to 80 (≈ 35.2 to 40.2 µg/mL) | 0.0077 | 0.0506 | 0.0616 | S=C(NCCCCCCNC(=S)NC12CC3CC(CC(C3)C1)C2)NC12CC3CC(CC(C3)C1)C2
120 to 130 (≈ 63.7 to 69 µg/mL) |  |  |  | CC(NC(=S)NCCCCNC(=S)NC(C)C12CC3CC(CC(C3)C1)C2)C12CC3CC(CC(C3)C1)C2 (centres undefined)
50 to 60 (≈ 17.2 to 20.7 µg/mL) | 0.131 |  |  | S=C(NC1C2CC3CC(C2)CC1C3)NC1C2CC3CC(C2)CC1C3 (centres undefined)
120 to 130 (≈ 70.4 to 76.3 µg/mL) |  |  |  | CC(NC(=S)NCCCCCCCCNC(=S)NC(C)C12CC3CC(CC(C3)C1)C2)C12CC3CC(CC(C3)C1)C2 (centres undefined)
10 to 15 (≈ 3.29 to 4.93 µg/mL) | 0.058 |  |  | CC12CC3CC(C)(C1)CC(NC(=S)NCc1ccccc1)(C3)C2
175 to 200 (≈ 73.6 to 84.1 µg/mL) | 5.94 |  |  | S=C(Nc1ccc(C23CC4CC(CC(C4)C2)C3)cc1)NC1C2CC3CC(C2)CC1C3 (centres undefined)
40 to 50 (≈ 13.1 to 16.4 µg/mL) | 0.234 |  |  | CC(N=C(S)NCc1ccccc1)C12CC3CC(CC(C3)C1)C2 (centres undefined)

Source: ChEMBL document CHEMBL4118216, “Adamantyl thioureas as soluble epoxide hydrolase inhibitors” (Bioorg Med Chem Lett, 2018)
